# Results reported in the EternaBench riboswitch data.
# System: MS2 coat protein
# Experiment: apparent Kd, MS2 coat protein; higher = weaker binding; RNA-MaP array; FMN 200 µM where present
# Outline: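 Designs were transcribed by stalled E. coli RNA polymerase on Illumina sequencing-chip clusters. They were titrated with SNAP-549-labelled MS2 coat protein from 0.7 or 1.5 nM, doubling to 3 µM, without and then with constant ligand. Buffer: 100 mM Tris-HCl pH 7.5, 80 mM KCl, 4 mM MgCl2, BSA, DTT, yeast tRNA, Tween-20. Green signal was normalised to red-channel RNA signal and control-cluster median Fmax. Apparent Kd is the median of filtered per-cluster binding-curve fits.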
# [1] = designed as: OFF switch for flavin mononucleotide, no ligand
# [2] = ligand present: flavin mononucleotide, designed as: OFF switch for flavin mononucleotide
# [3] = designed as: ON switch for flavin mononucleotide, no ligand
# [4] = ligand present: flavin mononucleotide, designed as: ON switch for flavin mononucleotide
Sequence,apparent Kd [1] [nM],apparent Kd [2] [nM],apparent Kd [3] [nM],apparent Kd [4] [nM]
AACAAGAGGAUCACCCAUGUAACAUGAGGAUCACCCAUGUUCAAGGAUAUGUACAUGAUACAUGUACAGAAGGUGAAUUGGACU,21,36.2,–,–
AAAAAGCGAGGAUAUACAUGAGGAUCACCCAUGUAAAAAAAAAGAGAUGAAACAUCAUGUAGAAGGCGCAAAAA,211,134,–,–
CGUUAAUAUCGAGGAUAUGUCUAGACACAUGAGGAUCACCCAUGUAUGUGUAUAGAAGGCGAUAUUAACAGCAUGUUACAUGCU,–,–,41,16.7
GCCGGGUAGGCAGGAUAUCCUCGCGCAAACACAUGAGGAUCACCCAUGUACACAAAACGUGAUAUGGAGAAGGGCCAACCCACG,–,–,24.1,5.8
AUCCGGCGUGUAGGAUAUGGAUCCGAUUAGGAUCCAGAAGGACAUGAGGAUCACCCAUGUACAUGUAAACAGUCAUCACCGGAA,10.2,49.4,–,–
AAAAACGGAGGAUAUACAAAAAAAAAAAAAAAAAAAAUGGGACAUGAGGAUCACCCAUGUAGAAGGCCGAAAAA,72,164,–,–
AAGUAGGUAGGAUAUACAUGGAUAUACAUUCAUGUGGACCUACAUGAGGAUCACCCAUGUAGAAGGACCUAUAA,40.4,58,–,–
CAGACCGGCGUAGGAUAUGUCGACAUGAGGAUCACCCAUGUAAACCUUGUCUGGUCCGGUGUGUGACAGAAGGAUGUCGGCCAU,14.6,27.9,–,–
GACCAGGCAGGAUAUACAUGAGGAUCACCCAUGUGUCUGCGUUGGGCACGUGAACACGGUAGAAGGGCCUUGAC,12.2,22.9,–,–
AUAUAUAUAAGGUAGGAUAUACUAAAGUAAACAUGAGGAUCACCCAUGUAAAGAAAGAAACUCAUGUAGAAGGACCAUAUAUAUAU,–,–,171,36.5
GAAAAGGUAGGAUAUACGAAAAAAAAGGGUAGAAAAAAAACACAUGAGGAUCACCCAUGUAGAAGGACCAAAAG,31.9,94.1,–,–
GUUGCGUUUGUGAGGAUAUGCUGGUCCUUGGUUCGGCAGAAGGCACAUGAGGAUCACCCAUGUGGUGUCGUUCC,14.2,22.4,–,–
GGAUCGAAAGUGAGGAUAUGCUGGUCCUUGGAUCAGCAGAAGGCACAUGAGGAUCACCCAUGUGUUCCCGGUCC,19.7,99.8,–,–
UUGGACGUCGUAGGAUAUGUAGGACAUUCCUACAUGAGGAUCACCCAUGUUGACAUGGAAGAAGGACAGAAGGACGAUGUCCAU,–,–,152,10.6
AGUUGGCGAGGAUAUACAUGAGGAUCACCCAUGUGAAGAAGAAUAGUGAGGAAGAAAAGUAGAAGGCGCUGACA,47,260,–,–
AAUUGACACGUAGGAUAUCGAACUAUAUUAACACGAGAAGGACGUACAUGAGGAUCACCCAUGUUUAAUGGAGUAGAUAAGUUG,144,283,–,–
GAAGCACGCAUUAACAUGAGGAUCACCCAUGUCAAAAGACGUGAGGAUAUGGAUCUGAAGAAGAUCCAGAAGGCACCGUGCUAA,–,–,8.41,5.3
GCAGGUCGAGGAUAUACAUGAGGAUCACCCAUGUGAUUAGCAGUCCUCGGACUGCAAUGUAGAAGGUGACCUGC,148,501,–,–
UCUCAGUGAGGAUAUGCCAGGGACUAAUUCGUCCACCCGUCGCAGAAGGCACAUGAGGAUCACCCAUGUGGAUG,109,54.5,–,–
UUUUUACAUGAGGAUCACCCAUGUCAGGAUAUGGUUAUAUUUUAUUAUUUUAUUUUUUCCAGAAGGGACUAUUA,343,162,–,–
AAGCGACAUGAGGAUCACCCAUGUAGCAGGGUCAGAGGAUAUUUGAGCUUGGUGAGGGUUAAAGAAGGUUGAAAUC,–,–,25.2,33.1
GUAGAACAUGAGGAUCACCCAUGUGAAGACGCAUGAGGAUAUAUCCGUACCUAGCAUACGAUAGAAGGCAUGAUAC,–,–,113,49.7
AUAUAGUCAGGAUAUCGAAGUGAGUGUUGGUUUGUAAGGUACGAGAAGGGACAUGAGGAUCACCCAUGUAGGAA,40.3,38.8,–,–
AAUUUAAUACAUGAGGAUCACCCAUGUAAAUUAAUUAAGAUCUAGGAUAUCAGCUCGAAUAGAGCUGAGAAGGAGAUCACAUGU,–,–,17.4,15.1
CGUUCUAGAGGAUAUACAGCUUAUGUACGGCGAUCUGGACAACAUGAGGAUCACCCAUGUAGAAGGCUAAGCAC,36.4,69,–,–
AUUACAUGAGGAUCACCCAUGUACGGCACGUUUCAAAACAGUGAGGAUAUACGAUAUGUAGGAACGUAGAAGGCACUGGGUGCA,–,–,82.7,35.9
AGCGGAGACAUGAGGAUCACCCAUGUCAGUGCCGGCGAUACCAGAAGGCCCGGCGGGCCUCGGCGGGAGGAUAUGGGUUCAACA,–,–,51.8,14.9
CUUAAGGCAGGAUAUGCUUUUUGUGACAUGAGGAUCACCCAUGUGAUGCAGUUUGGGUUUGCAGAAGGGCCUGAGU,111,61.1,–,–

Sequence,apparent Kd [1] [nM],apparent Kd [2] [nM],apparent Kd [3] [nM],apparent Kd [4] [nM]
CGCAAGUAUACAUGAGGAUCACCCAUGUAAGAUAGGGUAAUCAGAAGGUACAAUUAGAGAUAGAGUAAGGAUAUGAAAUUUGCG,–,–,358,94.5
AAAAUGAGUCAAGGAUAUCCGAGCAGAAUGCUAGGAGAAGGUGACAUGAGGAUCACCCAUGUCUCUCCGAGCAUGGUAUUCUCA,27.1,31.9,–,–
GGAUAGGACAGAGGAUAUACGUGCUAGAGAUACUAGCAAAAUUGCCUCACAUGAGGAUCACCCAUGUAGAAGGCUGUCCUAUCG,7.72,134,–,–
CAGUGCUGUUGAGAGGAUAUGCGGCGACGGACAUGAGGAUCACCCAUGUUAGCGACAGCGUUGCGGCAGAAGGCUCUGCCCGCUG,–,–,21,13.7
GCCAUCGCAUGAGGAUAUGCUCCGGUUUCCGGAGCAGAAGGCAUGUCAUAAAACAUGAGGAUCACCCAUGUAGUUAAGAUGGCA,–,–,8.86,5.18
AUCAUCUUGUCAGGAUAUGCGUGUCAACGAAAGUAGACAAUCUUGAUAACAUGAGGAUCACCCAUGUAGAAGGGACGAGAUGAU,21,21.9,–,–
GUGUGCUGAGGAUAUACAGAGGAAGAUAAGAUAAGAUAAUCACAUGAGGAUCACCCAUGUAGAAGGCAGAGUGU,23.7,35.5,–,–
CAGUACUGAGGAUAUACAUGAGGAUCACCCAUGUGUUCCAGCUUGGAAACUAGCAAAAGUAGAAGGCAGUACUG,14.8,158,–,–
CCAGCGUAUGUGAGGAUAUGCUGGUCCUUGGAUCAGCAGAAGGCACAUGAGGAUCACCCAUGUGGAAUCGUUGG,23.5,92.1,–,–
AGUGUCAUCGAGAAGGCCUUAACAUGAGGAUCACCCAUGUUAUAACAUGGGAGGAUAUCGAUGAUACAGCUACGUUUCGUAGCA,–,–,286,18.2
GUAGCUAUCGGAGGAUAUUCAUACUGGAAACGGACAUGAGGAUCACCCAUGUGGCGAAAGCCUUGGGAGAAGGCUGAUAGCUAC,–,–,139,7.72
UUUCUACAUGAGGAUCACCCAUGUCAACAAAGUCGAGGAUAUGGGCAUAUUAUCUUAUUUCCAGAAGGCGAUUUCU,–,–,145,29.5
GAUUCACAUGAGGAUCACCCAUGUCGUUUUAUGGGAGGAUAUACGUGGACCGUAGUCCGCGUAGAAGGCCUAAUUG,–,–,102,30.4
ACUGACAUGAGGAUCACCCAUGUCUUGAAUAGGUCAAAUUCACAGGAUAUGCGCUAGGACAGGGUGCAGAAGGGUGAUGCAAUG,–,–,45.4,12.1
UAUAUAUAGUAAGGAUAUGUAUUUAUUUUACAAACAGAAGGUACUGACAUGAGGAUCACCCAUGUUUUAGUGUGGGCAUGUAGA,61.1,76.1,–,–
AUUGAUAGCACAGGAUAUUGAGAUUUGAAUUGACAAGAAGGGUGUACAUGAGGAUCACCCAUGUAAUGGCUGCCUCGUUGAUUA,57.8,132,–,–
UGUUGUAAACAGAACAUGAGGAUCACCCAUGUGCUCUCGUGUAAGGAUAUACAUUCGUAUGGAAAGUAGAAGGUACUAAUUAUG,–,–,103,117
GGAGCACACCUUAACAUGAGGAUCACCCAUGUCAAAAGACAUGAGGAUAUGGAUCCGAAAAGGAUCCAGAAGGCAUGGUGCUCC,–,–,188,11.9
GGAUAGGACAGAGGAUAUACGUGGUAGAGAUACUAGCAAAAUUUCCUCACAUGAGGAUCACCCAUGUAGAAGGCUGUCCUAUCG,532,19.1,–,–
UUGUUAUAUGUAGGAUAUGCGUAUUAUUAUUAUGCAGAAGGACAUGAGGAUCACCCAUGUAUAUUAUUAUUAUAUAUUAUAUAU,27.9,43.7,–,–
CGUAGGAUCCAGAAGGCAUGAAACAUGAGGAUCACCCAUGUCAAAGACAUGAGGAUAUGGAUCCUACGAAAAGUGCGAAAGCAC,–,–,4.1,3.15
GCCAAGGUACAGAAGGGACUACAUGAGGAUCACCCAUGUGUUUCUGCACGUAAAUGAUACAGUGGUCAGGAUAUGUGCUCCAAA,9.49,25.8,–,–
GGAUAGGACACAGGAUAUACGUGCUAGAGAUACUAGCAAAAUUUCCUCACAUGAGGAUCACCCAUGUAGAAGGCUGUCCUAUCG,6.15,5.95,–,–
UCAGGCUUCGAGAAGGACAUGAAUCGUAGCAUUGCUACGAUCAAAGAUACAUGAGGAUCACCCAUGUAGGAUAUCGGAGUCUGC,5.75,7.63,–,–
GUCAUACAUGAGGAUCACCCAUGUAAGGAUAUGCUAGCGGUCGGAAGAAUGACUGCUAGCAGAAGGUACAUGAU,64.1,121,–,–
AAGUCUGGACGAGGAUAUCAGCUGUAACUGGCGUCAACAUGAGGAUCACCCAUGUUGCUAUAGGGUGAGAAGGCGUUUGGGCAA,–,–,24.1,19.5
UGCCGCAACAACGCGGCGUCACAUGAGGAUCACCCAUGUUCACAGGAUAUGCGAUAGCCAACGAAGCAGAAGGGUGAUUACUUA,–,–,53.7,219
